The values below come from ChEMBL document CHEMBL3596178, “Synthesis and biological evaluation of curcumin derivatives containing NSAIDs for their anti-inflammatory activity” (Bioorg Med Chem Lett, 2015).

As a reminder, the IC50 is the midpoint of a concentration-inhibition curve. Higher therefore signals a need for much substance.

Each structure is given as a SMILES string. The source made the active and inactive calls. No cut-off for these calls is given here.

Assay [1] concerns RAW264.7. Description: Inhibition of TPA-induced cell proliferation of mouse RAW264.7 cells. The assay is classed as functional, cell-based. The essentials: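 RAW 264.7 macrophages; proliferation measured by MTT assay. IC50 reported as mean±SD of three independent experiments.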
Assay [2] has as its system Mus musculus. The assay can be described thus: Anti-inflammatory activity in BALB/c mouse model of TPA-induced ear edema assessed as reduction in phosphorylated p65 level at 0.75 uM applied topically 6 mins before to TPA treatment by immunohistochemistry. The format is functional, organism-based. The essentials: (§1)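 TPA-induced ear edema in BALB/c mice, agents applied topically before TPA. Ear tissue examined immunohistochemically with a nonphosphorylated p65 antibody and an anti-phospho-Ser536 p65 antibody.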

Assay [3] relates to Mus musculus. Description: Anti-inflammatory activity in BALB/c mouse assessed as reduction in TPA-induced ear edema by measuring weight of ear punches at 0.75 uM applied topically 6 mins before to TPA treatment. The assay is classed as functional. The essentials:
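Female BALB/c mice; TPA applied topically to ears, test agents applied topically 6 min before TPA. Edema read as weight of 6 mm diameter ear punch biopsies. Screening concentration 0.75 µM.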

In assay [4] the test system is Mus musculus. The assay can be described thus: Anti-inflammatory activity in BALB/c mouse model of TPA-induced ear edema assessed as reduction in inflammatory cells infiltration at 0.75 uM applied topically 6 mins before to TPA treatment by H and E staining method. The format is functional, organism-based. The essentials: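 Female BALB/c mouse ears pretreated topically with agents or acetone (control), then TPA applied topically. Ear sections stained with H&E and assessed histologically for epidermal hyperkeratosis, stratum corneum thickening and inflammatory cell infiltration.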

In assay [5] the test system is Mus musculus. Description: Anti-inflammatory activity in BALB/c mouse model of TPA-induced ear edema assessed as reduction in TNFalpha levels at 0.75 uM applied topically 6 mins before to TPA treatment by immunohistochemistry. The assay is classed as functional, organism-based.
Assay [6] relates to Mus musculus. The assay can be described thus: Anti-inflammatory activity in BALB/c mouse model of TPA-induced ear edema assessed as reduction in IKK activity level at 0.75 uM applied topically 6 mins before to TPA treatment by immunohistochemistry. The assay is classed as functional, organism-based.
Assay [7] has as its system Mus musculus. Description: Anti-inflammatory activity in BALB/c mouse model of TPA-induced ear edema assessed as reduction in Ikappa-Balpha phosphorylation level at 0.75 uM applied topically 6 mins before to TPA treatment by immunohistochemistry. The format is functional, organism-based. A digest of the protocol: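 TPA-induced ear edema in BALB/c mice, agents applied topically before TPA. Ear tissue examined immunohistochemically with an anti-phospho-Ser36 IκBα antibody and a nonphosphorylated IκB antibody.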

The subject of assay [8] is Mus musculus. Description: Anti-inflammatory activity in BALB/c mouse model of TPA-induced ear edema assessed as reduction in p65 nuclear translocation at 0.75 uM applied topically 6 mins before to TPA treatment by immunohistochemistry. The assay is classed as functional, organism-based. A digest of the protocol:
as §1

Assay [9] deals with Mus musculus. Description: Anti-inflammatory activity in BALB/c mouse model of TPA-induced ear edema assessed as reduction in IL-6 levels at 0.75 uM applied topically 6 mins before to TPA treatment by immunohistochemistry. The format is functional, organism-based.
The subject of assay [10] is Mus musculus. The assay can be described thus: Anti-inflammatory activity in BALB/c mouse model of TPA-induced ear edema assessed as reduction in IL-1beta levels at 0.75 uM applied topically 6 mins before to TPA treatment by immunohistochemistry. The assay is classed as functional, organism-based.

Take `COc1cc(/C=C/C(=O)CC(=O)/C=C/c2ccc(OC(=O)c3ccccc3OC(=O)c3ccccc3O)c(OC)c2)ccc1OC(=O)c1ccccc1OC(=O)c1ccccc1O`: in assay [1], the concentration for half-maximal inhibition (IC50) is greater than 30 µM. Also, the inhibition result in assay [2], in assay [4], in assay [5], in [6] and in [7] was “Active” in each case. The “inhibition (INH)” value in assay [3] turned out to be 93.3%.

In [1], `COc1cc(/C=C/C(=O)CC(=O)/C=C/c2ccc(OC(=O)CCc3nc(-c4ccccc4)c(-c4ccccc4)o3)c(OC)c2)ccc1OC(=O)CCc1nc(-c2ccccc2)c(-c2ccccc2)o1` gave an IC50 greater than 30 µM. For the same compound, the “inhibition (INH)” value in assay [3] is 10%.

In the case of `O=C(O)c1ccccc1O`, the inhibition result in [4] was “Active”.

Take `COc1cc(/C=C/C(=O)CC(=O)/C=C/c2ccc(OC(=O)c3cc(-c4ccc(F)cc4F)ccc3O)c(OC)c2)ccc1O`: the 50% inhibitory concentration (IC50) in [1] is 12.9 µM. Further, in assay [3], the “inhibition (INH)” value was 10%.

`COc1cc(/C=C/C(=O)CC(=O)/C=C/c2ccc(OC(=O)c3ccccc3OC(C)=O)c(OC)c2)ccc1O` displayed a half-maximal inhibitory concentration (IC50) in [1] greater than 30 µM. In addition, in [3], the “inhibition (INH)” value was 10%.

In assay [1], `COc1cc(/C=C/C(=O)CC(=O)/C=C/c2ccc(OC(=O)C(C)c3cccc(C(=O)c4ccccc4)c3)c(OC)c2)ccc1OC(=O)C(C)c1cccc(C(=O)c2ccccc2)c1` (stereo unspecified) registered an IC50 greater than 30 µM. Besides, the “inhibition (INH)” value in assay [3] came out at 10%.

In turn, `COc1ccc2c(c1)c(CC(=O)Oc1ccc(/C=C/C(=O)CC(=O)/C=C/c3ccc(OC(=O)Cc4c(C)n(C(=O)c5ccc(Cl)cc5)c5ccc(OC)cc45)c(OC)c3)cc1OC)c(C)n2C(=O)c1ccc(Cl)cc1` registered an IC50 in [1] greater than 30 µM. For the same compound, the “inhibition (INH)” value in assay [3] is recorded as 10%.

For the compound `COc1cc(/C=C/C(=O)CC(=O)/C=C/c2ccc(OC(=O)c3ccccc3Nc3cccc(C)c3C)c(OC)c2)ccc1OC(=O)c1ccccc1Nc1cccc(C)c1C`, the IC50 in assay [1] was greater than 30 µM. Moreover, in assay [3], the “inhibition (INH)” value worked out at 10%.

As to `COc1cc(/C=C/C(=O)CC(=O)/C=C/c2ccc(OC(=O)CCc3nc(-c4ccccc4)c(-c4ccccc4)o3)c(OC)c2)ccc1O`, in assay [1], the IC50 is 19.3 µM. Moreover, in assay [3], the “inhibition (INH)” value was determined as 75%.

`COc1cc(/C=C/C(=O)CC(=O)/C=C/c2ccc(OC(=O)C(C)c3ccc(CC(C)C)cc3)c(OC)c2)ccc1O` (stereo unspecified) had an IC50 in assay [1] greater than 30 µM. For the same compound, in assay [3], the “inhibition (INH)” value was found to be 91.8%.

Take `O=C(Oc1ccccc1C(=O)O)c1ccccc1O`: the inhibition result in [4] was “Active”.

On to `COc1cc(/C=C/C(=O)CC(=O)/C=C/c2ccc(OC(=O)C(C)c3cccc(C(=O)c4ccccc4)c3)c(OC)c2)ccc1O` (stereo unspecified), for which the IC50 in assay [1] was found to be 8.98 µM. Further, the “inhibition (INH)” value in assay [3] amounted to 68.8%.

Compound `COc1cc(/C=C/C(=O)CC(=O)/C=C/c2ccc(OC(=O)c3ccccc3Nc3cccc(Cl)c3C)c(OC)c2)ccc1O` came in with a half-maximal inhibitory concentration (IC50) in [1] of 9.2 µM. Moreover, the “inhibition (INH)” value in assay [3] is reported as 85%.

In the case of `COc1ccc2cc([C@@H](C)C(=O)Oc3ccc(/C=C/C(=O)CC(=O)/C=C/c4ccc(OC(=O)[C@H](C)c5ccc6cc(OC)ccc6c5)c(OC)c4)cc3OC)ccc2c1`, the half-inhibitory concentration (IC50) in assay [1] is greater than 30 µM. For the same compound, in [3], the “inhibition (INH)” value stood at 10%.

Take `CCc1cccc2c3c([nH]c12)C(CC)(CC(=O)Oc1ccc(/C=C/C(=O)CC(=O)/C=C/c2ccc(OC(=O)CC4(CC)OCCc5c4[nH]c4c(CC)cccc54)c(OC)c2)cc1OC)OCC3` (stereo unspecified): in assay [1], the 50% inhibitory concentration (IC50) is greater than 30 µM.

`COc1cc(/C=C/C(=O)CC(=O)/C=C/c2ccc(OC(=O)c3ccccc3O)c(OC)c2)ccc1O` gave a concentration for half-maximal inhibition (IC50) in assay [1] greater than 30 µM. Also, the inhibition result in assay [8], in [9], in assay [4], in assay [6], in assay [10] and in [7] was “Active” each time. Besides, the inhibition (INH) in assay [3] amounted to 91.8%.

The compound `COc1cc(/C=C/C(=O)CC(=O)/C=C/c2ccc(OC(=O)c3cc(-c4ccc(F)cc4F)ccc3O)c(OC)c2)ccc1OC(=O)c1cc(-c2ccc(F)cc2F)ccc1O` came in with an IC50 in assay [1] greater than 30 µM. In addition, in assay [3], the “inhibition (INH)” value worked out at 85%.

In assay [1], `COc1cc(/C=C/C(=O)CC(=O)/C=C/c2ccc(OC(=O)c3ccccc3Nc3cccc(C)c3C)c(OC)c2)ccc1O` had an IC50 of 28 µM. In [3], the “inhibition (INH)” value stood at 78%.

On to `CCc1cccc2c3c([nH]c12)C(CC)(CC(=O)Oc1ccc(/C=C/C(=O)CC(=O)/C=C/c2ccc(O)c(OC)c2)cc1OC)OCC3` (stereo unspecified), for which the concentration for half-maximal inhibition (IC50) in assay [1] is 25.3 µM. Further, the “inhibition (INH)” value in assay [3] was found to be 10%.

Consider `COc1cc(/C=C/C(=O)CC(=O)/C=C/c2ccc(OC(=O)c3ccccc3Nc3cccc(C(F)(F)F)c3)c(OC)c2)ccc1O`, for which, in assay [1], it took 5.54 µM to reach half-maximal inhibition (IC50). In addition, the “inhibition (INH)” value in assay [3] was 90%.

Compound `COc1cc(/C=C/C(=O)CC(=O)/C=C/c2ccc(OC(=O)c3ccccc3OC(=O)c3ccccc3O)c(OC)c2)ccc1O` yielded a half-maximal inhibitory concentration (IC50) in assay [1] greater than 30 µM. Further, in [3], the “inhibition (INH)” value was 10%.

In turn, `COc1cc(/C=C/C(=O)CC(=O)/C=C/c2ccc(OC(=O)C(C)c3ccc(CC(C)C)cc3)c(OC)c2)ccc1OC(=O)C(C)c1ccc(CC(C)C)cc1` (stereo unspecified) yielded an IC50 in assay [1] of 7.36 µM.

Turning to `COc1ccc2cc(C(C)C(=O)Oc3ccc(/C=C/C(=O)CC(=O)/C=C/c4ccc(O)c(OC)c4)cc3OC)ccc2c1` (single isomer, unassigned), the 50% inhibitory concentration (IC50) in assay [1] is 18.7 µM. In [3], the “inhibition (INH)” value was 87.8%.

For the compound `COc1cc(/C=C/C(=O)CC(=O)/C=C/c2ccc(OC(=O)c3ccccc3Nc3cccc(Cl)c3C)c(OC)c2)ccc1OC(=O)c1ccccc1Nc1cccc(Cl)c1C`, the half-maximal inhibitory concentration (IC50) in assay [1] was 28 µM. For the same compound, the “inhibition (INH)” value in [3] turned out to be 10%.

`COc1cc(/C=C/C(=O)CC(=O)/C=C/c2ccc(O)c(OC)c2)ccc1O` [CURCUMIN] gave an IC50 in assay [1] of 22.9 µM.

`COc1cc(/C=C/C(=O)CC(=O)/C=C/c2ccc(OC(=O)c3ccccc3Nc3cccc(C(F)(F)F)c3)c(OC)c2)ccc1OC(=O)c1ccccc1Nc1cccc(C(F)(F)F)c1` displayed an IC50 in assay [1] of 12.9 µM. Further, the “inhibition (INH)” value in [3] is 10%.

Take `COc1cc(/C=C/C(=O)CC(=O)/C=C/c2ccc(OC(=O)c3ccccc3O)c(OC)c2)ccc1OC(=O)c1ccccc1O`: in assay [1], the half-inhibitory concentration (IC50) is 6.11 µM. For the same compound, the “inhibition (INH)” value in [3] was found to be 38.5%.

The compound `COc1cc(/C=C/C(=O)CC(=O)/C=C/c2ccc(OC(=O)Cc3ccccc3Nc3c(Cl)cccc3Cl)c(OC)c2)ccc1O` came in with an IC50 in [1] greater than 30 µM. Also, the “inhibition (INH)” value in assay [3] came out at 10%.

`COc1cc(/C=C/C(=O)CC(=O)/C=C/c2ccc(OC(=O)Cc3ccccc3Nc3c(Cl)cccc3Cl)c(OC)c2)ccc1OC(=O)Cc1ccccc1Nc1c(Cl)cccc1Cl` showed an IC50 in assay [1] greater than 30 µM. Besides, in assay [3], the “inhibition (INH)” value amounted to 10%.

The compound `COc1cc(/C=C/C(=O)CC(=O)/C=C/c2ccc(OC(=O)c3ccccc3OC(C)=O)c(OC)c2)ccc1OC(=O)c1ccccc1OC(C)=O` showed an IC50 in assay [1] greater than 30 µM. Moreover, in assay [3], the “inhibition (INH)” value is recorded as 87.8%.
